Measurements of several laboratories.
Protocols differ between the studies behind these lines. Values after ≈ are worked out from the molar mass of the structure shown.

COc1ccc(-n2cc(Cn3c(C(=O)O)nc4ccccc4c3=O)nn2)cc1  IC50 (Nakaseomyces glabratus; microbial growth, broth dilution; ATCC90030; 24 h): 718 µg/mL
O=C(O)c1cn(C2CC2)c2cc(N3CCNCC3)c(F)cc2c1=O  MBC (Bacillus subtilis; microbial killing, broth dilution): 0.5 µg/mL (≈ 1.51 µM)
CCOC(=O)c1nc2ccccc2c(=O)n1Cc1cn(-c2ccc(C(=O)O)cc2)nn1  IC50 (Nakaseomyces glabratus; microbial growth, broth dilution; ATCC90030; 24 h): 87.7 µg/mL
CCCCCCC/C=C/C(=O)N1C(=O)/C(=C(\O)c2ccncc2)C(=O)C1CC(C)C (stereo not drawn)  MIC (Proteus vulgaris; microbial growth; ATCC33420): > 200 µg/mL
CCOC(=O)c1nc2ccccc2c(=O)n1Cc1cn(-c2ccccc2Cl)nn1  IC50 (Nakaseomyces glabratus; microbial growth, broth dilution; ATCC90030; 24 h): 183 µg/mL
N#CC(=Cc1ccccc1O)C1=NC(=O)C(=Cc2cn(-c3ccccc3)nc2-c2ccccc2)S1  inhibition zone (Bacillus subtilis; microbial growth, well diffusion; 100000 µg/mL): 25 mm
C[C@@H](c1ncncc1F)[C@](O)(Cn1cncn1)c1ccc(F)cc1F  IC50 (Acanthamoeba polyphaga; parasite growth, resazurin; 7 days): 55.3 µM
Cc1ccc(-c2nn(-c3ccccc3)cc2C=c2sc(=CC#N)[nH]c2=O)cc1  inhibition zone (Bacillus subtilis; microbial growth, well diffusion; 100000 µg/mL): 12 mm
CCOC(=O)c1nc2ccccc2c(=O)n1Cc1cn(-c2ccc(C)cc2)nn1  IC50 (Nakaseomyces glabratus; microbial growth, broth dilution; ATCC90030; 24 h): 8.4 µg/mL
CCCCCCC/C=C/C(=O)N1C(=O)/C(=C(/C)O)C(=O)C1CO (stereo not drawn)  MIC (Proteus vulgaris; microbial growth; ATCC33420): > 200 µg/mL
Cc1c(NC(=O)CC2=NC(=O)CS2)c(=O)n(-c2ccccc2)n1C  MBC (Bacillus subtilis; microbial killing, broth dilution): 2 µg/mL (≈ 5.81 µM)
O=C(O)c1nc2ccccc2c(=O)n1Cc1cn(-c2cccc(Cl)c2)nn1  IC50 (Nakaseomyces glabratus; microbial growth, broth dilution; ATCC90030; 24 h): 278 µg/mL
C[C@@H]1[C@H](O)[C@@H](C)/C=C/C=C/C=C/C=C/C=C/C=C/C=C/[C@H](O[C@@H]2O[C@H](C)[C@@H](O)[C@H](N)[C@@H]2O)C[C@@H]2O[C@](O)(C[C@@H](O)C[C@@H](O)[C@H](O)CC[C@@H](O)C[C@@H](O)CC(=O)O[C@H]1C)C[C@H](O)[C@H]2C(=O)O  MFC (Nakaseomyces glabratus; microbial killing; ATCC90030): 0.63 µg/mL (≈ 0.682 µM)
C/C(O)=C1\C(=O)C(CC(C)C)N(C(=O)C=Cc2ccccc2)C1=O (stereo not drawn)  MIC (Proteus vulgaris; microbial growth; ATCC33420): > 200 µg/mL
O=C(O)c1nc2ccccc2c(=O)n1Cc1cn(-c2ccc([N+](=O)[O-])cc2)nn1  IC50 (Nakaseomyces glabratus; microbial growth, broth dilution; ATCC90030; 24 h): 432 µg/mL
CCOC(=O)c1c(N)csc1-c1cn(-c2ccccc2)nc1-c1ccc(C)cc1  MBC (Bacillus subtilis; microbial killing, broth dilution): 0.25 µg/mL (≈ 0.62 µM)
CC1(C)S[C@@H]2[C@H](NC(=O)[C@H](N)c3ccccc3)C(=O)N2[C@H]1C(=O)O  inhibition (Listeria monocytogenes; microbial growth, agar dilution; 26.93 µM): 100%
O=C(O)CN1C(=O)/C(=C/c2ccc(-c3ccc(N(c4ccccc4)c4ccccc4)cc3)c3ccccc23)SC1=S  MBC (Bacillus subtilis; microbial killing, broth dilution; ATCC6633): 1000 µg/mL (≈ 1750 µM)
Cc1c(NN=C2SC(CC#N)=NC2=O)c(=O)n(-c2ccccc2)n1C  inhibition zone (Bacillus subtilis; microbial growth, well diffusion; 100000 µg/mL): 14 mm
O=C1NC(=S)S/C1=C\c1c2ccccc2c(-c2ccc(N(c3ccccc3)c3ccccc3)cc2)c2ccccc12  MBC (Bacillus subtilis; microbial killing, broth dilution; ATCC6633): > 1000 µg/mL
C[C@@H]1[C@H](O)[C@@H](C)/C=C/C=C/C=C/C=C/C=C/C=C/C=C/[C@H](O[C@@H]2O[C@H](C)[C@@H](O)[C@H](N)[C@@H]2O)C[C@@H]2O[C@](O)(C[C@@H](O)C[C@@H](O)[C@H](O)CC[C@@H](O)C[C@@H](O)CC(=O)O[C@H]1C)C[C@H](O)[C@H]2C(=O)O  IC50 (Cryptococcus neoformans; microbial growth, broth dilution; ATCC90113): 0.24 µg/mL
